# Yeast lifespan up: yeast lifespan extension. actives 0.68% (n = 130,000). S. cerevisiae growth with nicotinamide, OD615; deaD strain in restrictive glucose medium. inhibition of the nicotinamide effect, % at 10 µM. AID 775;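 active = inhibition above a set limit, placed 3 SD over the median of all compounds, cut at about 26% in these data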;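 note: 0% = nicotinamide-treated wells and 100% = cells grown without nicotinamide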
#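 assay system = DeaD-strain S. cerevisiae | buffer or medium = restrictive glucose medium | reagent = 1.5 mM nicotinamide | compound = 10 µM single point, 0.25% DMSO | incubation = 48 h compound exposure at 30 °C, humidified | signal = OD615 measurement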
# MRP-1 activ: activators of MRP-1; H69AR cells + doxorubicin, viability rescue, CellTiter-Glo; viability increase, % at 10 µM; actives 0.61% (n = 140,000);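 active = viability gain under doxorubicin at or above a set limit, the compound median plus 3 SD, cut at about 4.7% in these data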;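 note: MRP-1 overexpressing cells given doxorubicin 25 µM after compound pretreatment; 18-22 h compound pretreatment then 72 h with doxorubicin before readout; 0% = doxorubicin-only wells and 100% = vehicle-treated cells without doxorubicin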
# MRP resist rev: compounds reversing MRP-mediated drug resistance | H69AR cells + 2 uM doxorubicin, CellTiter-Glo, 72 h | differential viability (reversal), % at 10 µM | actives 0.04% (n = 85,000) | AID 602;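 active = viability drop by adding the cancer drug above about 55%, with treated viability meeting a 40% cutoff, limit read from the data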;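 note: viability without doxorubicin minus viability with 2 µM doxorubicin for each compound; larger differential means the compound sensitizes cells more to doxorubicin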
# sdo1 growth: restores growth of sdo1-depleted yeast; S. cerevisiae sdo1-depleted JHY4D growth rescue, OD600 30 h; stronger effect = higher value; pdr5 snq2 efflux-pump mutant strain; z-score at 10 µM; actives 0.21% (n = 140,000); AID 817;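 active = z-score above 3 at both the 24 hr and the 30 hr optical density reads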;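 note: z-score against mean and SD of all compound wells on the same plate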
# Yeast growth inh: yeast BB579 growth reduction in restrictive medium | S. cerevisiae BB579 growth, OD615, 48 h | inhibition, % at 10 µM | actives 0.51% (n = 140,000);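 active = inhibition above a set limit, 3 SD over the mean compound inhibition, cut at about 44% in these data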
#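 Material: Saccharomyces cerevisiae DeaD strain BB579, replicative lifespan model yeast; buffer or medium: CSMM-D restrictive synthetic medium containing dextrose (glucose); compound: 10 µM single dose, DMSO 0.25%; timing: 48 h compound exposure at 30 °C after 4 h preincubation; signal: turbidity as optical density at 615 nm; benchmarks: positive control amphotericin B 10 µg/mL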
# Phagocytosis inh: macrophage phagocytosis inhibition; inhibition, % at 5 µM; J774A.1 macrophage IgG-bead phagocytosis, imaging; actives 0.07% (n = 110,000);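 active = inhibition above the mean of the plate negative controls plus 5 SD, cut at about 13% in these data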;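 note: phagocytic index as fraction of beads internalized from green versus red external bead signal; plate controls were DMSO negative control for no effect and cytochalasin-D positive control for full effect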
# The depositor's hits bear a star; . = no result shown; + = active, no number; [ ] = dose if it differs, or a comment. Hits are enriched below; roughly 2.1% of the tested compounds scored in any of these assays.
SMILES,Yeast lifespan up,MRP-1 activ,MRP resist rev,sdo1 growth,Yeast growth inh,Phagocytosis inh
O=C(Nc1ccc2c(c1)OCO2)C1(S(=O)(=O)c2ccc(Cl)cc2)CC1,0,-3,.,-0.13,-33,2
Cc1nccn1-c1c2c(c(C#N)c3nc4ccccc4n13)CCC2,.,.,-11,.,.,0
CCOC(=O)c1c(C)[nH]c(N=Nc2cccc(C)c2)c1C,-12,0,24,-2.1,-56,2
CN(c1ccc(O)cc1)c1nc(-c2ccccc2)cs1,-12,-3,-15,-1.2,82*,0
O=C(Nc1cc(C(F)(F)F)ccc1N1CCOCC1)c1ccccc1,-11,0,.,-0.87,-20,-1
O=C(CSc1nnc(COc2ccc(Cl)cc2)o1)N1c2ccccc2CCc2ccccc21,0,0,-54,-0.38,-47,0
C=CCn1c(=NC(=O)c2cc(-c3cccs3)nc3ccccc23)sc2cc(S(N)(=O)=O)ccc21,0,-5,.,0.66,-43,-6
O=c1cc(-c2ccccc2)[nH]n1-c1nc2ccccc2[nH]1,-26,-6,.,2.1,97*,1
CN(C)CCCN(C(=O)c1cc2ccccc2oc1=O)c1nc2c(F)cccc2s1,-5,-3,.,0.61,8,-8
O=C(CCN1C(=O)C2CCCCC2C1=O)NNC(=O)c1cccc(Cl)c1 (configuration not stated),3,0,.,0.27,-22,9
Cc1ccc(C2=NN(C(=O)CCl)C(c3cccs3)C2)o1 (configuration not stated),35*,-6,.,-1.2,-60,-6
O=c1c2sc(-c3ccccc3)cc2nc2n1CCC2,.,-4,6,-2.4,83*,.
CC1CCCCC1NS(=O)(=O)c1ccc(-n2cnnn2)cc1 (configuration not stated),46*,1,0,0.41,-24,0
CC1CCc2c(sc3nc(CSc4ncn[nH]4)[nH]c(=O)c23)C1 (configuration not stated),-7,18*,.,1.2,-26,-8
Cc1ccc(S(=O)(=O)Nc2nc3ccccc3nc2NCc2ccc3c(c2)OCO3)cc1C,0,5.9*,.,-0.26,-7,-2
C/C=C/Cn1c(N2CCCCCC2)nc2c1c(=O)[nH]c(=O)n2C,137*,0,-19,-0.04,6,.
CCn1c(C)c(C)c2cc(C(=O)Nc3cccc(Cl)c3)ccc21,-23,6.5*,.,-1.7,-61,.
Cc1ccc(-n2ncc3c(NCc4ccc5c(c4)OCO5)ncnc32)c(C)c1,-5,-5,-32,14*,-18,.
Cc1ccc(NC(=O)CS(=O)(=O)c2c[nH]c3ccccc23)c(C)c1,-3,-2,0,0.46,-44,1
CC(C)c1ccccc1NC(=O)CCCC(=O)O,0,-2,.,0.17,-14,.
Cc1nc2ncnn2c(C)c1CCC(=O)N1CCCCC1,-2,-2,10,0.32,-23,0
COC(=O)[C@@]1(Cc2ccc(OC)cc2)[C@@H]2C(=CC(=O)[C@H]2CC(=O)C(=O)N(C)C)CN1C(=O)c1ccccc1,3,-5,.,-0.34,-33,.
Cc1cc(C(=O)Nc2nnc(-c3ccccc3)s2)no1,27*,1,12,0.09,-39,-3
COC(=O)c1ccc(OC)c(CSc2nnc(COc3ccccc3)o2)c1,-9,1,11,-0.97,-14,-1
Cc1c(NC(=O)CSc2ccc(Cl)cc2)cccc1-c1nc2ncccc2o1,-27,6.2*,.,-0.9,-39,0
SMILES,Yeast lifespan up,MRP-1 activ,MRP resist rev,sdo1 growth,Yeast growth inh,Phagocytosis inh
CN(C)c1nc(-c2ccc([N+](=O)[O-])cc2)cs1,-18,1,.,-0.24,-26,-1
O=C(OC1CCc2ccccc2C1=O)c1ccccc1O (configuration not stated),-15,14*,-8,-2,-65,2
COc1ccc(C2NC(C(=O)O)CS2)cc1COCC(F)(F)F (configuration not stated),-4,0,-10,0.42[13.3 µM],-6,.
O=C(NCCc1ccccn1)c1cc(-c2cccc3ccccc23)nc2ccccc12,28*,0,.,-1.1,-38,12
Cc1ccc(C(=O)NC(=S)NCC2CCCO2)cc1 (configuration not stated),32*,-2,.,-0.42,-33,.
CCc1nccn1C(=O)c1cnn2c(C(F)F)cc(-c3ccc(C)cc3)nc12,-8,6.0*,.,-0.14,-1,-9
COC(=O)c1ccccc1NC(=S)NC(=O)COc1ccccc1,-18,-1,.,-0.37,-29,0
COc1ccc(-c2nc(N3CCCC3)nc3nn4c(C)cc(C)nc4c23)cc1,.,.,-1,.,.,.
Cc1sc2nc3c(SC(C)C(=O)O)cc(C(=O)c4ccccc4O)cn3c(=O)c2c1C (configuration not stated),0,-2,.,0.87,-26,-1
CCN(CC)C(=O)C1CCN(CC2CC=CCC2)CC1 (configuration not stated),-3,-3,-18,0.26,-32,0
O=c1[nH][nH]cc1C=Nc1ccccc1O,-14,-2,.,-1.4,50*,.
Cc1nccc2[nH]c(=O)c(C(=O)NC3CCN(Cc4ccccc4)CC3)cc12,.,.,14,.,.,.
CCn1nc(C)c(NC(=O)c2ccc(Br)o2)c1C,0,2,.,0.56,-43,-6
COc1ccc2c(c1)S/C(=C\C(=O)c1ccncc1)N2C,-14,-1,9,-2.4,92*,1
CCCCSc1nc(C)c(C(C)=O)cc1C#N,-16,0,.,1.7,50*,-1
Cn1cccc1/C=C1\SC(=O)N(c2ccccc2)C1=O,-2,0,.,1,-35,-14
N=C(N)SCc1nc2ccccn2c1Br,7,7.9*,.,0.36,-17,-12
O=C1OCC(CO)(CO)N=C1NNc1ccc(Cl)c(Cl)c1,-19,-2,.,-2,98*,.
COc1ccc(-c2nc(-c3cccc(C)c3)no2)cc1OC,.,5.5*,-23,-0.86,-20,.
Cc1cc2cc3c(cc2nc1SCC(=O)O)OCCO3,-21,-5,14,-0.45,-16,-2
O=C(NNC1=Nc2cccc3cccc1c23)c1ccccc1Br,38*,-1,.,-1.8,-35,-13
CC(C)CC(NS(=O)(=O)c1ccccc1)C(=O)O (configuration not stated),-6,-2,5,0.26,-28,-1
O=c1c(-c2nnc(SCc3ccc(Cl)cc3)o2)cccn1Cc1ccccc1,6,5.4*,.,-1.3,-98,.
CCCCCC(=O)N/N=C(\C)c1ccccn1,-18,0,.,1,-22,0
CCCC(C(=O)O)N1C(=O)/C(=C/c2cccn2C)SC1=S (configuration not stated),27*,0,.,0.48,-26,0
